Experiments:
Plasmodium falciparum [1] = experiment: Antimalarial activity after 72 hrs against chloroquine-sensitive Plasmodium falciparum D6 by Malstat LDH activity; format: functional, organism-based; settings: D6, 72 h
How it was run: (§1)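 P. falciparum (D6 or W2) infected red cell suspension at 2% parasitemia and 2% hematocrit in RPMI 1640 with 10% human serum and amikacin, added to serially diluted samples. Incubated 72 h at 37 °C under 90% N2/5% O2/5% CO2. Parasite LDH read with Malstat reagent and NBT/PES, acetic acid stop, 650 nm. IC50 taken from dose-response curves; artemisinin and chloroquine run as controls.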

Plasmodium falciparum [2] = experiment: Antimalarial activity after 72 hrs against chloroquine-resistant Plasmodium falciparum W2 by Malstat LDH activity; format: functional, organism-based; settings: W2, 72 h; how it was run: as §1
Vero [3] = experiment: Cytotoxicity against african green monkey Vero cells upto 16.72 uM after 48 hrs by neutral red assay; format: cell-based; settings: chlorocebus sabaeus
How it was run: (§2)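 Vero monkey kidney cells seeded at 25,000 cells/well and grown 24 h, then exposed to samples at several concentrations for 48 h. Viable cells counted by Neutral Red uptake. IC50 taken from dose-response curves; doxorubicin run as positive control.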

[4] = Selectivity index, ratio of IC50 for african green monkey (Cercopithecus aethiops) Vero cells to IC50 for chloroquine-sensitive Plasmodium falciparum D6; format: toxicity, cell-based; settings: read-out: Ratio IC50
How it was run: (§3)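 Selectivity index is Vero cytotoxicity IC50 (Neutral Red, 48 h) divided by P. falciparum D6 or W2 IC50 (parasite LDH, 72 h).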

[5] = Selectivity index, ratio of IC50 for african green monkey (Cercopithecus aethiops) Vero cells to IC50 for chloroquine-resistant Plasmodium falciparum W2; format: toxicity, cell-based; settings: read-out: Ratio IC50; how it was run: as §3
SK-MEL = experiment: Cytotoxicity human SK-MEL cells upto 30 uM after 48 hrs by neutral red assay; format: cell-based
KB = experiment: Cytotoxicity human KB cells upto 30 uM after 48 hrs by neutral red assay; format: cell-based
BT-549 = experiment: Cytotoxicity human BT549 cells upto 30 uM after 48 hrs by neutral red assay; format: cell-based; settings: bt-549, 48 h
SK-OV-3 = experiment: Cytotoxicity human SKOV3 cells upto 30 uM after 48 hrs by neutral red assay; format: cell-based; settings: sk-ov-3, 48 h
[6] = Cytotoxicity pig LLC-PK11 cells upto 30 uM after 48 hrs by neutral red assay; format: cell-based, Sus scrofa; settings: llc-pk11, 48 h
Vero [7] = experiment: Cytotoxicity against african green monkey Vero cells upto 30 uM after 48 hrs by neutral red assay; format: cell-based; settings: chlorocebus sabaeus; how it was run: as §2

| SMILES | IC50 (Plasmodium falciparum [1]) | IC50 (Plasmodium falciparum [2]) | Activity (Vero [3]) | selectivity ratio [4] | selectivity ratio [5] | Activity (SK-MEL) | Activity (KB) | Activity (BT-549) | Activity (SK-OV-3) | Activity [6] | Activity (Vero [7]) |
| --- | --- | --- | --- | --- | --- | --- | --- | --- | --- | --- | --- |
| CC(C)(C)c1ccc(C2OOC(c3ccc(C(C)(C)C)cc3)OO2)cc1 (stereo not drawn) | 2190 nM | 3930 nM | Non-toxic | > 6.1 | > 3.4 | – | – | – | – | – | – |
| Cc1ccc(C2OOC(c3ccc(C(C)C)cc3)OO2)cc1 (stereo not drawn) | 590 nM | 770 nM | Non-toxic | > 26.4 | > 20.9 | – | – | – | – | – | – |
| CCCc1ccc(C2OOC(c3ccc(CCC)cc3)OO2)cc1 (stereo not drawn) | 610 nM | 760 nM | Non-toxic | > 23.8 | > 19 | Non-toxic | Non-toxic | Non-toxic | Non-toxic | Non-toxic | Non-toxic |
| CCCCc1ccc(C2OOC(c3ccc(CCCC)cc3)OO2)cc1 (stereo not drawn) | 3650 nM | 4770 nM | Non-toxic | > 3.7 | > 2.8 | – | – | – | – | – | – |
| CCc1ccc(C2OOC(c3ccc(C)cc3)OO2)cc1 (stereo not drawn) | 380 nM | 450 nM | Non-toxic | > 43.6 | > 36.7 | – | – | – | – | – | – |
| Cc1ccc(C2OOC(c3ccc(C(C)(C)C)cc3)OO2)cc1 (stereo not drawn) | 600 nM | 790 nM | Non-toxic | > 25.1 | > 19 | – | – | – | – | – | – |
| COc1ccc(C2OOC(c3ccc(C)cc3)OO2)cc1 (stereo not drawn) | 760 nM | 1080 nM | Non-toxic | > 21.6 | > 15.4 | – | – | – | – | – | – |
| CC(C)c1ccc(C2OOC(c3ccc(C(C)C)cc3)OO2)cc1 (stereo not drawn) | 670 nM | 1030 nM | Non-toxic | > 21.6 | > 14 | Non-toxic | Non-toxic | Non-toxic | Non-toxic | Non-toxic | Non-toxic |
| CCc1ccc(C2OOC(c3ccc(CC)cc3)OO2)cc1 (stereo not drawn) | 990 nM | – | Non-toxic | > 15.9 | > 15.9 | Non-toxic | Non-toxic | Non-toxic | Non-toxic | Non-toxic | Non-toxic |
| Cc1ccc(C2OOC(c3ccccc3C)OO2)cc1 (stereo not drawn) | 3050 nM | 2200 nM | Non-toxic | > 5.7 | > 7.9 | – | – | – | – | – | – |
| Cc1cccc(C2OOC(c3ccccc3C)OO2)c1 (stereo not drawn) | 1030 nM | 1360 nM | Non-toxic | > 17 | > 12.9 | – | – | – | – | – | – |
| COc1ccc(C2OOC(c3ccc(C(C)C)cc3)OO2)cc1 (stereo not drawn) | 7900 nM | 5690 nM | Non-toxic | > 1.9 | > 2.6 | – | – | – | – | – | – |
| CCc1ccc(C2OOC(c3ccc(C(C)(C)C)cc3)OO2)cc1 (stereo not drawn) | 5480 nM | 3650 nM | Non-toxic | > 2.6 | > 4 | – | – | – | – | – | – |
| CCCc1ccc(C2OOC(c3ccc(C)cc3)OO2)cc1 (stereo not drawn) | 1990 nM | 1060 nM | Non-toxic | > 7.9 | > 14.9 | – | – | – | – | – | – |
| Cc1ccc(C2OOC(c3ccc(C=O)cc3)OO2)cc1 (stereo not drawn) | – | – | Non-toxic | – | – | – | – | – | – | – | – |
| CCCc1ccc(C2OOC(c3ccc(OC)cc3)OO2)cc1 (stereo not drawn) | 940 nM | 660 nM | Non-toxic | > 15.8 | > 22.7 | – | – | – | – | – | – |
| CCCc1ccc(C2OOC(c3ccc(C(C)C)cc3)OO2)cc1 (stereo not drawn) | 960 nM | 800 nM | Non-toxic | > 15.4 | > 18.3 | – | – | – | – | – | – |
| CCc1ccc(C2OOC(c3cccc(C)c3)OO2)cc1 (stereo not drawn) | 350 nM | 560 nM | Non-toxic | > 47.6 | > 29.8 | – | – | – | – | – | – |
| CCc1ccc(C2OOC(c3ccc(C(C)C)cc3)OO2)cc1 (stereo not drawn) | 450 nM | 570 nM | Non-toxic | > 34 | > 26.4 | – | – | – | – | – | – |
| Cc1ccc(C2OOC(c3ccccc3)OO2)cc1 (stereo not drawn) | 930 nM | 1080 nM | Non-toxic | > 19.8 | > 17 | – | – | – | – | – | – |
| COc1ccc(C2OOC(c3cccc(C)c3)OO2)cc1 (stereo not drawn) | 420 nM | 620 nM | Non-toxic | > 39.7 | > 26.4 | – | – | – | – | – | – |
| Cc1ccc(C2OOC(c3cccc(C)c3)OO2)cc1 (stereo not drawn) | 670 nM | 1030 nM | Non-toxic | > 25.1 | > 17 | – | – | – | – | – | – |
| Cc1cccc(C2OOC(c3ccccc3)OO2)c1 (stereo not drawn) | 500 nM | 460 nM | Non-toxic | > 36.8 | > 39.7 | – | – | – | – | – | – |
| CCCc1ccc(C2OOC(c3ccc(C(C)(C)C)cc3)OO2)cc1 (stereo not drawn) | 4090 nM | 2630 nM | Non-toxic | > 3.4 | > 5.3 | – | – | – | – | – | – |
| COc1ccc(C2OOC(c3ccc(C(C)(C)C)cc3)OO2)cc1 (stereo not drawn) | 540 nM | 640 nM | Non-toxic | > 26.4 | > 22.7 | – | – | – | – | – | – |
| CC(C)c1ccc(C2OOC(c3ccc(C(C)(C)C)cc3)OO2)cc1 (stereo not drawn) | 13900 nM | 9340 nM | Non-toxic | > 1 | > 1.5 | – | – | – | – | – | – |
| C[C@@H]1CC[C@H]2[C@@H](C)C(=O)O[C@@H]3O[C@@]4(C)CC[C@@H]1[C@]32OO4 [ARTEMISININ] | – | 15 nM | Non-toxic | > 476 | > 1400 | – | – | – | – | – | – |
| CCN(CC)CCCC(C)Nc1ccnc2cc(Cl)ccc12 (stereo not drawn) [CHLOROQUINE] | – | – | Non-toxic | – | – | – | – | – | – | – | – |

Reference: ChEMBL document CHEMBL1152414, “Synthesis, antimalarial activity and cytotoxicity of substituted 3,6-diphenyl-[1,2,4,5]tetraoxanes” (Bioorg Med Chem, 2009)
